Screening results as filed in PubChem BioAssay.
Htt clearance – clearance of mutant huntingtin inclusions, primary screen, imaging, HeLa Exon1htt(103Q)mCFP, confocal imaging; aggregate imaging; zero = plate's median compound well; inhibition, % at 1.5 µM; hit rate 0.42% among 47,000;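 active = inhibition of aggregate fluorescence above about 70%, also judged a hit by eye on the cell image, limit read from the data, passing the limit was not always enough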;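 note: cells exposed to compound for three days before fixation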
M1 agonist – M1 muscarinic receptor agonists, primary screen, CHO-M1 cells, Fluo-4 calcium, agonist mode; Fluo-4 calcium fluorescence; stronger effect = higher value; B-score at 10 µM; hit rate 3% among 64,000;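 active = fluorescence rise, raw or as B-score row- and column-corrected plate score, outside the 99.7% band of its plate's samples, either direction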
RORA act – activators of orphan receptor RORA, primary screen, cell-based, luminescence; CHO-K1 Gal4-RORA LBD luciferase reporter; percent increase over mock-subtracted basal signal; AID 560, 2006; hit rate 1.5% among 65,000; Nuclear receptor ROR-alpha (Homo sapiens), P35398; activation, % at 10 µM;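 active = activation above the mean of all tested compounds plus 3 SD, cut at about 49% in these data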
SF1 activator – activators of human SF-1, primary screen, cell-based, CHO-K1, Gal4-SF-1 LBD, luciferase luminescence. Steroidogenic factor 1 (Homo sapiens), Q13285. CHO-K1 Gal4-SF-1 LBD luciferase reporter; % increase over DMSO SF-1-specific signal. activation, % at 10 µM. hit rate 1.9% among 65,000. AID 522, 2006;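 active = activation above the mean activation of all tested compounds plus 3 SD, cut at about 50% in these data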
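material = CHO-K1 cells with Gal4–hSF-1 LBD chimera plus Gal4-driven luciferase | compound = 10 µM single point, 1% DMSO | incubation = 20 h compound exposure at 37 °C after 1 h cell settling | measured by = SteadyLite luciferase luminescence | evaluation = percent activation relative to DMSO median and mock-transfected background | control set = DMSO negative control and −SF1 background wells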
D1 allo mod – D1 CRE-luciferase signal change, two-sided – cell-based, HEK293 D1, dopamine EC30, D1 allosteric modulator project, primary screen. D(1A) dopamine receptor (Homo sapiens), P21728. dopamine EC30 potentiation; actives deviate in either direction. B-score at 10 µM. hit rate 5.9% among 58,000. AID 641, 2007;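 active = luminescence count or its row- and column-corrected plate score outside the 99.7% band of the plate's sample wells, on either side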
Target sequence (P21728 whole entry, looked up): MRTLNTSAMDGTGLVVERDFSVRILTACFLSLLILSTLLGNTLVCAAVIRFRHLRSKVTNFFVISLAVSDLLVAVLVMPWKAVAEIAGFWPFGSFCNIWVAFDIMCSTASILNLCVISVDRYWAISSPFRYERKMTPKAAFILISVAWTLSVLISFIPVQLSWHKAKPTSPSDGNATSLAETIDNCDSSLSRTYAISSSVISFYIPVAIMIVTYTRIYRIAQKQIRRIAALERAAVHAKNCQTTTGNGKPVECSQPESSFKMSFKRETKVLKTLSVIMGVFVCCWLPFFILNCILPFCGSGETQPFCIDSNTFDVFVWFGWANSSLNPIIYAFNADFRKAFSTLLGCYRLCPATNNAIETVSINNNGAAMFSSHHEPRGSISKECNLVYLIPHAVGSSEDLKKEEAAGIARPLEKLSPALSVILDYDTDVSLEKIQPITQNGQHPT
M1 antagonist – antagonists of rat M1 muscarinic receptor; Muscarinic acetylcholine receptor M1 (Rattus norvegicus), P08482; B-score at 10 µM; hit rate 3.4% among 64,000; CHO-M1 cells, Fluo-4 calcium, ACh EC80 antagonist mode; stronger effect = lower value;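 active = calcium fluorescence response, raw or row-and-column corrected B-score, differing from the plate sample mean either way at a set confidence level, mostly lower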
D1 PAM confirm – D1 receptor positive allosteric modulators, retest, confirmation, cell-based, HEK293 D1, CRE-luciferase, duplicate; luminescence at 10 µM; hit rate 88% among 2,200; shares compounds with D1 allo mod; dopamine EC30 potentiation; stronger effect = higher value;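 active = luminescence in either of two replicates above the same-plate mean plus 3 SD of the low-dose dopamine control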
D1 ag no DA – D1 receptor agonism without dopamine, confirmation, mechanism study for D1 allosteric modulator project, cell-based, HEK293 D1, CRE-luciferase, secondary assay 1 | shares compounds with D1 allo mod | luminescence, no dopamine; stronger effect = higher value | luminescence at 10 µM | hit rate 0.8% among 1,900 | AID 646, 2007; in the data active = luminescence above about 3900
Isoprot counter – counter-screen for D1 modulators: isoproterenol response in HEK293 cells; shares compounds with D1 allo mod; HEK293 D1 CRE-luciferase, isoproterenol EC30 counter-screen; calls only at 10 µM; hit rate 63% among 2,200; AID 647;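 active = luminescence in either replicate above plate mean of wells with a partly effective reference agonist dose plus 3 SD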;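 note: isoproterenol raises cAMP through native beta-adrenoceptor Gs so signal bypasses D1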
Numbers stand for hits; n = inactive; x = no result given; + = active, no number. An excerpt weighted towards active compounds, which were near 11% of everything screened.

SMILES	Htt clearance	M1 agonist	RORA act	SF1 activator	D1 allo mod	M1 antagonist	D1 PAM confirm	D1 ag no DA	Isoprot counter
Cc1cc(SCC#N)n2nc(C)c(-c3ccccc3)c2n1	x	n	n	n	14	n	14516	n	+
Clc1ccc(C2CC(c3cccs3)n3ncnc3N2)c(Cl)c1 (stereo unspecified)	x	n	n	n	n	n	x	x	x
O=C(c1cccc(F)c1)N1CCN(Cc2ccco2)CC1	x	n	n	n	3.94	n	n	n	n
NC(=O)c1nn(-c2cccc(Cl)c2)c(=O)cc1O	n	x	x	x	x	x	x	x	x
CCOC(=O)c1cc(C(=O)OCC)cc(-n2c(C)cc(C(=O)CN3CCOCC3)c2C)c1	x	n	n	n	4.94	n	7880	x	n
COc1cc2cc(C)c(SCC(=O)N3CCOCC3)nc2cc1OC	n	n	n	n	5.7	n	10104	n	+
CC1(C)Cc2c(C#N)c(NCc3ccco3)nc(-c3ccco3)c2CO1	x	n	n	n	x	n	x	x	x
COc1ccc(CCNc2c(N)n(Cc3ccccc3)c(=O)[nH]c2=O)cc1OC	n	n	n	n	4.7	n	14452	n	+
O=C(COc1ccc(Cl)cc1)N1CCN(c2ncccn2)CC1	x	n	n	n	n	n	x	x	x
O=C(NCc1ccc2c(c1)OCO2)c1cc2ccccc2oc1=O	n	x	x	x	x	x	x	x	x
CC(=O)c1ccc(OC(C)C)c(CN2CCCCC2)c1	n	n	n	n	n	n	x	x	x
CC(=O)Nc1cc2c(cc1C(=O)C(C)C)OCCO2	x	n	n	n	5.3	n	14100	x	+
CCCCCCCC(=O)N/N=C(\C)c1cccnc1	n	x	x	x	x	x	x	x	x
Brc1ccccc1-c1nnc2sc(-c3ccc4c(c3)OCCO4)nn12	n	n	n	n	3.8	n	7796	n	+
O=C(CCCn1c(=S)[nH]c2ccc(Br)cc2c1=O)N1CCN(c2ccccn2)CC1	x	n	n	n	n	n	x	x	x
CCOc1cc(S(=O)(=O)NCC2OCCc3ccccc32)c(OCC)cc1-n1cnnn1 (stereo unspecified)	x	n	n	n	n	n	x	x	x
CN(Cc1ccccc1)c1nc2c(c(=O)[nH]c(=O)n2C)n1CCCc1ccccc1	x	n	n	n	5.1	n	12224	n	+
Cc1ccc(C)c(NC(=O)C2CC(O)CN2C(=O)OCc2ccccc2)c1 (stereo unspecified)	n	n	n	n	n	n	x	x	x
Cn1c(=O)n(Cc2ccc(F)cc2)c(=O)c2c1nc1n2CCCN1Cc1ccccc1	n	n	n	n	n	n	x	x	x
N#Cc1nc(-c2cccs2)oc1NCC1CCCO1 (stereo unspecified)	x	n	n	n	12.9	n	18624	x	n
CSc1nsc(SCc2ccc(F)cc2)n1	n	n	n	n	n	n	x	x	x
Cc1cccc(-c2c3c(=O)n(C)c(=O)n(C)c3c3cccnn23)c1	n	n	n	n	22	n	23480	n	+
CCOC(=O)CSc1cccc2cccnc12	n	x	n	n	n	x	x	x	x
C=CCNc1nc2ccccc2nc1NS(=O)(=O)c1cccs1	n	n	n	n	6.9	n	11704	x	+
c1ccc2c(c1)nc(NC1CCCCC1)c1nncn12	n	n	n	n	14.4	n	9836	n	+
SMILES	Htt clearance	M1 agonist	RORA act	SF1 activator	D1 allo mod	M1 antagonist	D1 PAM confirm	D1 ag no DA	Isoprot counter
CO[C@@H]1O[C@@H]2COC(c3ccccc3)O[C@@H]2[C@@H](OC)[C@@H]1O (stereo partly specified)	n	x	x	x	x	x	x	x	x
O=C(c1ccc2c3c(cccc13)CC2)N1CCN(c2ncccn2)CC1	n	n	n	n	n	n	x	x	x
COc1ccc2[nH]c(=O)c(CN(C(=O)C3CCCO3)c3ccc(C)cc3)cc2c1 (stereo unspecified)	n	n	n	n	n	n	x	x	x
O=S(=O)(Nc1nc2ccccc2nc1NCc1ccco1)c1cccs1	x	n	n	n	8.4	n	15532	n	+
CCOc1ccc(C2C=C(c3ccc(C)cc3)Nc3nnnn32)cc1 (stereo unspecified)	n	n	n	n	n	n	x	x	x
CC(C)c1nc2oc3c(NCc4cccnc4)ncnc3c2c2c1CCC2	x	n	n	n	x	n	x	x	x
Cc1ccc(NC(=O)CC2SC3=NCCN3C2=O)cc1 (stereo unspecified)	n	n	n	n	5.49	n	n	x	n
CCOC(=O)CCSc1nc(C)c2ccccc2n1	n	n	n	n	1.9	n	6200	n	n
O=C(Oc1ccc2ccc(=O)oc2c1)N1CCOCC1	n	n	n	n	3.1	n	n	n	n
c1cnc2c(SCc3ccc(-c4nnco4)cc3)cccc2c1	n	n	n	62.5	5.25	n	8332	x	+
CNc1nc(N(C)C)nc(N(C)C)n1	n	x	x	x	x	x	x	x	x
COc1ccc(OC)c(N2C(=O)C(Cl)=C(N3CCCCC3)C2=O)c1	x	n	n	n	8.9	n	6148	n	n
COc1ccc(NC(=O)N2CCc3ccccc32)cc1	n	x	x	x	x	x	x	x	x
Nc1nnc(-c2cn(-c3ccccc3)nc2-c2ccccc2)o1	n	n	n	n	2.98	n	15252	n	+
COc1ccc(S(=O)(=O)N2CCC(C(=O)N3CCCCC3)CC2)cc1OC	n	n	n	n	7.6	n	12168	n	+
CC(Oc1ccc(C(=O)NC2CCCCC2)cc1)C(=O)O (stereo unspecified)	n	n	n	n	n	n	x	x	x
CCCc1cc(C(=O)Nc2sc(C(C)=O)c(C)c2C(=O)OCC)no1	n	n	n	n	6.53	n	7336	n	n
CN(C)C(=C(C#N)C#N)N1CCN(c2ccc(Cl)c(Cl)c2)CC1	n	x	x	x	x	x	x	x	x
CCOC(=O)c1nn(-c2ccccc2)c(C(=O)OCC)c1N	n	n	n	n	11	n	15940	n	+
